Consider 16 compounds from ChEMBL document CHEMBL1145053, “Stereoselective synthesis and structure-activity relationship of novel ceramide trafficking inhibitors. (1R,3R)-N-(3-hydroxy-1-hydroxymethyl-3-phenylpropyl)dodecanamide and its analogues” (J Med Chem, 2003).

For test [1], the system named is CHO. Put plainly: Inhibitory concentration on de novo synthesis of sphingomyelin (SM) by metabolic labeling of lipids in CHO cells with radioactive serine. The format is functional, cell-based. Particulars: Cricetulus griseus. Put shortly:
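Compound tested at 0 to 1 μM in serum-free medium containing 0.01% (v/v) DMSO. Subconfluent CHO-K1 monolayers were preincubated at 4 °C for 15 min, then pulsed with L-[14C]serine (0.75 μCi) at 33 °C for 2 h. Labeled SM was separated by TLC, imaged, and normalized to cell protein. IC50 came from […] of a single assay series.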

Test [2] relates to CHO. The test is described as follows: Effect of compound on de novo synthesis of sphingomyelin (SM) by metabolic labeling of lipids in CHO cells with radioactive serine at 1 uM. It is filed as functional, Cricetulus griseus. Put shortly: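 CHO-K1 subconfluent monolayers preincubated in serum-free medium with compound at 1 μM, 0.01% (v/v) DMSO, 4 °C for 15 min. L-[14C]serine (0.75 μCi) then added, 33 °C for 2 h. Lipids extracted, TLC-separated, labeled SM quantified by imaging analyzer and normalized to lysate protein. Reported as % of DMSO-only control; mean ± SD, n = 3.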

The structures appear in SMILES notation. Several values for one entry are separate records, joined by “and”; a condition that tells them apart may be missing. Identical values can stand only once. A value given as a limit tells only on which side of the number the result lay.

Regarding `CCCCCCCCCCCCCCC(=O)N[C@@H](CO)C[C@@H](O)c1ccccc1`, the concentration for half-maximal inhibition (IC50) in test [1] was 90 nM.
In the case of `CCCCCCCCCCCCC(=O)N[C@@H](CO)C[C@@H](O)c1ccccc1`, the half-maximal inhibitory concentration (IC50) in test [1] came to 50 nM.
In the case of `CCCCCCCCCCC(=O)N[C@@H](CO)C[C@@H](O)c1ccccc1`, the 50% inhibitory concentration (IC50) in test [1] worked out at 110 nM.
As for `CCCCCCCCCCCC(=O)N[C@@H](CO)[C@H](O)[C@H](O)c1ccccc1`, in test [2], the “Sphingomyelin synthesis, % of control” value was 17%.
Take `CCCCCCCCCCCCCC(=O)N[C@@H](CO)C[C@@H](O)c1ccccc1`: the IC50 in test [1] worked out at 70 nM.
Consider `CCCCCCCCCCCC(=O)N[C@@H](CO)[C@@H](O)[C@@H](O)c1ccccc1`, for which the “Sphingomyelin synthesis, % of control” value in test [2] was determined as 57%.
`CCCCCCCCCCCC(=O)N[C@@H](CO)[C@@H](O)[C@H](O)c1ccccc1`: in test [2], the “Sphingomyelin synthesis, % of control” value was 40%.
Take `CCCCCCCCCC(=O)N[C@@H](CO)C[C@@H](O)c1ccccc1`: the IC50 in test [1] was found to be 300 nM.
`CCCCCCCCCCCC(=O)N[C@@H](COC)C[C@@H](O)c1ccccc1`: the “Sphingomyelin synthesis, % of control” value in test [2] was 79%.
As for `CCCCCCCCCCCC(=O)N[C@@H](CO)C[C@@H](O)c1ccccc1`, the “Sphingomyelin synthesis, % of control” value in test [2] is 8.2% and 4%. Further, in test [1], the IC50 came to 70 nM.
Regarding `CCCCCCCCCCCC(=O)N[C@@H](CO)C[C@@H](OC)c1ccccc1`, the “Sphingomyelin synthesis, % of control” value in test [2] is 119%.
With `CCCCCCCCCCCCCCCC(=O)N[C@@H](CO)C[C@@H](O)c1ccccc1`, the IC50 in test [1] is more than 1000 nM.
Regarding `CCCCCCCCCCCCCCCCC(=O)N[C@@H](CO)C[C@@H](O)c1ccccc1`, the half-inhibitory concentration (IC50) in test [1] was more than 1000 nM.
For the compound `CCCCCCCCCCCC(=O)N[C@@H](COC)C[C@@H](OC)c1ccccc1`, the “Sphingomyelin synthesis, % of control” value in test [2] is reported as 130%.
Still for that read-out and setting: as for `CCCCCCCCCCCC(=O)N[C@@H](CO)[C@H](O)[C@@H](O)c1ccccc1`, the figure is 28%.
As to `CCCCCCCCCCCCCCCCCC(=O)N[C@@H](CO)C[C@@H](O)c1ccccc1`, the 50% inhibitory concentration (IC50) in test [1] is more than 1000 nM.
